Activity calls are given as the source filed them. Unless noted, no cut-off for these calls is given here.
What was measured:
[1] = Inhibition in C57BL/6J mouse embryonic fibroblasts assessed as decrease in eIF4E phosphorylation at 0.1 to 0.3 uM after 2 hrs by Western blot analysis relative to control
[2] = target: MAP kinase-interacting serine/threonine-protein kinase 2 (Homo sapiens) (UniProt Q9HBH9); experiment: Inhibition of GST-fused MNK2a (unknown origin) expressed in HEK293 cells using eIF4E as substrate after 30 mins by Western blot analysis; type: cell-based
MAP kinase-interacting serine/threonine-protein kinase 2 (Homo sapiens), sequence (Q9HBH9 whole entry, looked up, the tested form may be a part): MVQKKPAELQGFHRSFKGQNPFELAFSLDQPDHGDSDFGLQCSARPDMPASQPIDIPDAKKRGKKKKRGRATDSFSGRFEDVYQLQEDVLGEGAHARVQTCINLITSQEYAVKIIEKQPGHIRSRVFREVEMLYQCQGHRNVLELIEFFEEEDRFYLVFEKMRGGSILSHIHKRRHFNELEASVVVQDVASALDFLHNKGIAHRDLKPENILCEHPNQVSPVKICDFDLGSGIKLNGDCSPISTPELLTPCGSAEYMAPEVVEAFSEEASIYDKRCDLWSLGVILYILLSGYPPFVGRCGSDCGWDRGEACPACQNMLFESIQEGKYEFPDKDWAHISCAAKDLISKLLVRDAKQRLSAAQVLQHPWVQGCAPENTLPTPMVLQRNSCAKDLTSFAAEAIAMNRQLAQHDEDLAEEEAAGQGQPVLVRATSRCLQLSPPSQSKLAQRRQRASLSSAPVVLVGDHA
How it was run: (§1)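 GST-MNK1a or GST-MNK2a expressed in transfected HEK293 cells, purified by glutathione pull-down. Incubated in 25 mM Tris-HCl pH 7.5, 50 mM KCl, 2 mM MgCl₂ with 20 µM ATP and 65 ng E. coli-expressed eIF4E, 30 °C, 30 min, ± inhibitor. Stopped with sample buffer; immunoblotted for P-eIF4E Ser209, eIF4E and GST. Conditions pre-set within linear range.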

[3] = target: Mitogen-activated protein kinase 1 and 3 (ERK2 and ERK1) (Mus musculus) (UniProt P63085+Q63844); experiment: Stimulation of ERK1/2 phosphorylation at Thr202/Tyr204 residues in mouse 3T3L1 cells at 0.1 to 5 uM after 2 hrs by Western blot analysis; type: cell-based
Mitogen-activated protein kinase 1 and 3 (ERK2 and ERK1) (Mus musculus), sequence (P63085 whole entry, looked up): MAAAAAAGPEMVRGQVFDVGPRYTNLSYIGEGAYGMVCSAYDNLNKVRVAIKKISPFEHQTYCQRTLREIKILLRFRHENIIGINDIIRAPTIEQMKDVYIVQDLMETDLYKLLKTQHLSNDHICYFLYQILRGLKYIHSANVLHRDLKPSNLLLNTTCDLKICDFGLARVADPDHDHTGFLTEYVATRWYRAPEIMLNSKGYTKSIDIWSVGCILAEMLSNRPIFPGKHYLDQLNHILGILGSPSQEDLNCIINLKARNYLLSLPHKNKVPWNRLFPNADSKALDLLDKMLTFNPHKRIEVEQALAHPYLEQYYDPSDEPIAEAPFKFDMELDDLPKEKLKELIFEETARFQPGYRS
Mitogen-activated protein kinase 1 and 3 (ERK2 and ERK1) (Mus musculus), sequence (Q63844 whole entry, looked up): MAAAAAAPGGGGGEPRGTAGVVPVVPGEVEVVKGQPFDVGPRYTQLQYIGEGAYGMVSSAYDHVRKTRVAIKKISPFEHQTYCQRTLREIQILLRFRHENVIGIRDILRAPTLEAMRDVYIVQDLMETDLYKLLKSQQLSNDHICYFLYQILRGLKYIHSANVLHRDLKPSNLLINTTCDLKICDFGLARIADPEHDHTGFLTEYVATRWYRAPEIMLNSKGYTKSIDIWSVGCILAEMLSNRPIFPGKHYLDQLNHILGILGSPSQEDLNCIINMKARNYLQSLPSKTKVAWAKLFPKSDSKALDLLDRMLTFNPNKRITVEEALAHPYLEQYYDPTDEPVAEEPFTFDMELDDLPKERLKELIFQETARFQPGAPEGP
How it was run: (§2)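 3T3-L1 cells treated 2 h with inhibitor at indicated concentrations (DMSO <0.05% v/v). RIPA lysates, equal protein by Bradford, SDS-PAGE and western blot with phospho-specific antibodies (ERK, RSK, PKB Ser473, 4E-BP1, rpS6); fluorescent secondary imaging. Quantified from three independent experiments, SEM error bars.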

Mus musculus [4] = organism: Mus musculus; experiment: Inhibition of mTORC2 in mouse 3T3L1 cells assessed as reduction in PKB phosphorylation at Ser473 residue at 0.1 to 5 uM after 2 hrs by Western blot analysis; type: cell-based
How it was run: as §2

[5] = target: MAP kinase-interacting serine/threonine-protein kinase 1 (Mus musculus) (UniProt O08605); experiment: Inhibition of MNK1 in MNK2-knockout C57BL/6J mouse embryonic fibroblasts assessed as decrease in eIF4E phosphorylation at 0.3 to 5 uM after 2 hrs by Western blot analysis
MAP kinase-interacting serine/threonine-protein kinase 1 (Mus musculus), sequence (O08605 whole entry): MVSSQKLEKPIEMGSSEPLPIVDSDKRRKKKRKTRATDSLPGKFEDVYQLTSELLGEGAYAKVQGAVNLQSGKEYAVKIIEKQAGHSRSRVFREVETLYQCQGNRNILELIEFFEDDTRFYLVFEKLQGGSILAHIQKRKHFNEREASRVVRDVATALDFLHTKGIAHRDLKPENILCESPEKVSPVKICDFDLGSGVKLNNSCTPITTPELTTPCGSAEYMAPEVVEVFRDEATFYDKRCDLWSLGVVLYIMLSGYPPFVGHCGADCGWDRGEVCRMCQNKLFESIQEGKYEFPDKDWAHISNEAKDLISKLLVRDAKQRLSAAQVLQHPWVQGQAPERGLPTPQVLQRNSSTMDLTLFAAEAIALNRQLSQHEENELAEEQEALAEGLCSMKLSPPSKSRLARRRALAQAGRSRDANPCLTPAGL
How it was run: (§3)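 MEFs from E13.5 C57BL/6J embryos, wild-type, MNK1-KO or MNK2-KO (DMEM, 10% FBS), treated 2 h with inhibitor at indicated concentrations, including a lower-concentration series in MNK1-KO cells; CGP57380 at 50 μM as reference. Lysates analysed by SDS-PAGE/western blot for P-eIF4E; quantified from three independent experiments, SEM.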

Mus musculus [6] = organism: Mus musculus; experiment: Stimulation of ERK signalling in mouse 3T3L1 cells assessed as increase in RSK phosphorylation at […] residue at 0.1 to 5 uM after 2 hrs by Western blot analysis; type: cell-based
How it was run: as §2

3T3-L1 = experiment: Effect on total eIF4E protein level in mouse 3T3L1 cells at 3 uM after 2 hrs by Western blot analysis; type: ADME, cell-based; conditions: 3t3-l1, 2 h
How it was run: (§4)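 Mouse 3T3-L1 pre-adipocytes (DMEM high glucose, 10% heat-inactivated FBS, 37 °C, 5% CO₂) treated 2 h with compounds at 3 μM or lower concentrations down to 0.1 μM final; DMSO vehicle 0.03-0.05% final. RIPA lysates cleared, equal protein resolved by SDS-PAGE, immunoblotted for P-eIF4E and total eIF4E, fluorescent secondary detection.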

[7] = target: MAP kinase-interacting serine/threonine-protein kinase 1 (Mus musculus) (UniProt O08605); experiment: Inhibition of MNK1 in C57BL/6J mouse embryonic fibroblasts assessed as decrease in eIF4E phosphorylation at 0.1 to 0.3 uM after 2 hrs by Western blot analysis relative to control
How it was run: as §3

[8] = target: MAP kinase-interacting serine/threonine-protein kinase 1 (Homo sapiens) (UniProt Q9BUB5); experiment: Inhibition of GST-fused MNK1a (unknown origin) expressed in HEK293 cells using eIF4E as substrate after 30 mins by Western blot analysis; type: cell-based
MAP kinase-interacting serine/threonine-protein kinase 1 (Homo sapiens), sequence (Q9BUB5 whole entry, looked up, the tested form may be a part): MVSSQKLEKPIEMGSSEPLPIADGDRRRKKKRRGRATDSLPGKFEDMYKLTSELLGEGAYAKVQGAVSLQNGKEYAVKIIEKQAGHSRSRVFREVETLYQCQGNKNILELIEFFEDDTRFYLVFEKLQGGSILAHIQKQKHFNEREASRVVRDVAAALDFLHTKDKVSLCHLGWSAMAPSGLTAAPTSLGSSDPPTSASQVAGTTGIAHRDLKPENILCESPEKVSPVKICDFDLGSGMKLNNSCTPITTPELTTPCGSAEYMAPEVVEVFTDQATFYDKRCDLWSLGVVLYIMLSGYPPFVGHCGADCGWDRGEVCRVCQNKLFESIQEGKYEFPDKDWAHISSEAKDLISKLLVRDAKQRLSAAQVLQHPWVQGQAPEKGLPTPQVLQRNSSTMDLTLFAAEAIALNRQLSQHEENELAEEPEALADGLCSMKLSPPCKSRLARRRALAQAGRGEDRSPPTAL
How it was run: as §1

[9] = target: MAP kinase-interacting serine/threonine-protein kinase 2 (Mus musculus) (UniProt Q8CDB0); experiment: Inhibition of MNK2 in MNK1-knockout C57BL/6J mouse embryonic fibroblasts assessed as decrease in eIF4E phosphorylation at 0.003 to 0.03 uM after 2 hrs by Western blot analysis
MAP kinase-interacting serine/threonine-protein kinase 2 (Mus musculus), sequence (Q8CDB0 whole entry): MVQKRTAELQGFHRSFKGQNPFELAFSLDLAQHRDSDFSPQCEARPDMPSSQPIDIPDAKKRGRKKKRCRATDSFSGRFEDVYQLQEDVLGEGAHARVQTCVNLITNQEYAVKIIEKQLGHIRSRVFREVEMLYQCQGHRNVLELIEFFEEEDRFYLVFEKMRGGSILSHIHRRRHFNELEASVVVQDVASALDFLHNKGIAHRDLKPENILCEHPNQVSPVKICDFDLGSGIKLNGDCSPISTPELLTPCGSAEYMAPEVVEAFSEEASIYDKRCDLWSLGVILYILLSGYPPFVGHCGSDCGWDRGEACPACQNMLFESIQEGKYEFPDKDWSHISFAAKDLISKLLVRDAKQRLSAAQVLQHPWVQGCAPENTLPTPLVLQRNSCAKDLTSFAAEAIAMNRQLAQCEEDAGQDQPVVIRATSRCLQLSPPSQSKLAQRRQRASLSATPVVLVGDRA
How it was run: as §3

MDA-MB-231 [10] = experiment: Cell cycle arrest in human MDA-MB-231 cells assessed as accumulation of cells at sub-G0 phase at 0.3 to 6 uM after 2 hrs by propidium iodide staining-based flow cytometric analysis; type: ADME; conditions: mda-mb-231, 2 h
How it was run: (§5)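 MDA-MB-231 cells seeded at 5 x 10^5 cells/well, allowed 24 h to attach, then treated with inhibitor or vehicle. Harvested at ~70% confluence, fixed in methanol ≥2 h, stained with 1 µg/ml propidium iodide; ~20,000 cells analysed by flow cytometry for cell-cycle phase proportions including sub-G0. Mean ± SEM, n=5.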

[11] = target: MAP kinase-interacting serine/threonine-protein kinase 2 (Mus musculus) (UniProt Q8CDB0); experiment: Inhibition of MNK2 in C57BL/6J mouse embryonic fibroblasts assessed as decrease in eIF4E phosphorylation at 5 uM after 2 hrs by Western blot analysis
How it was run: as §3

[12] = target: MAP kinase-interacting serine/threonine-protein kinase 2 (Mus musculus) (UniProt Q8CDB0); experiment: Inhibition of MNK2 in MNK1-knockout C57BL/6J mouse embryonic fibroblasts assessed as decrease in eIF4E phosphorylation at 0.5 uM after 2 hrs by Western blot analysis
How it was run: as §3

Mus musculus [13] = organism: Mus musculus; experiment: Inhibition of MNK in mouse 3T3L1 cells assessed as reduction of eIF4E phosphorylation at 0.1 uM after 2 hrs by Western blot analysis; type: cell-based
How it was run: as §4

[14] = target: T1, MAP kinase-interacting serine/threonine-protein kinase 1/2 (Homo sapiens) (UniProt Q9HBH9+Q9BUB5); experiment: Inhibition of MNK in human MDA-MB-231 cells assessed as decrease in eIF4E phosphorylation at 3 uM up to 72 hrs by Western blot analysis; type: cell-based
How it was run: (§6)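 MDA-MB-231 cells treated with inhibitor at indicated concentrations for 2 h, or at 3 μM for times up to 72 h (DMSO vehicle <0.05%). Cells lysed in RIPA buffer; supernatants analysed by SDS-PAGE and western blot for P-eIF4E and total eIF4E. CGP57380 at 30 μM as reference.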

Mus musculus [15] = organism: Mus musculus; experiment: Inhibition of mTORC1 in mouse 3T3L1 cells assessed as reduction in rpS6 phosphorylation at Ser240/244 residues at 0.1 to 5 uM after 2 hrs by Western blot analysis; type: cell-based
How it was run: as §2

[16] = target: T1, MAP kinase-interacting serine/threonine-protein kinase 1/2 (Homo sapiens); experiment: Inhibition of MNK in human MDA-MB-231 cells assessed as decrease in eIF4E phosphorylation at 1 uM after 2 hrs by Western blot analysis; type: cell-based
How it was run: as §6

MDA-MB-231 [17] = experiment: Antimigratory activity against human MDA-MB-231 cells after 24 hrs by DAPI staining-based Transwell assay; type: functional, cell-based
How it was run: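 MDA-MB-231 cells pre-treated with inhibitor 60 min, then 3 x 10⁵ cells seeded into 8 μm-pore Transwell inserts pre-coated with 10 μg/ml collagen (collagen as attractant). After 24 h, migrated cells in bottom well stained with DAPI, imaged at ×10 and counted. Triplicate assays, mean ± SEM.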

MDA-MB-231 [18] = experiment: Cell cycle arrest in human MDA-MB-231 cells at 0.3 to 6 uM after 2 hrs by propidium iodide staining-based flow cytometric analysis; type: ADME; conditions: mda-mb-231, 2 h
How it was run: as §5

[19] = target: MAP kinase-interacting serine/threonine-protein kinase 1 (Mus musculus) (UniProt O08605); experiment: Inhibition of MNK1 in C57BL/6J mouse embryonic fibroblasts assessed as decrease in eIF4E phosphorylation at 5 uM after 2 hrs by Western blot analysis
How it was run: as §3

Mus musculus [20] = organism: Mus musculus; experiment: Inhibition of MNK in mouse 3T3L1 cells assessed as reduction of eIF4E phosphorylation at 3 uM after 2 hrs by Western blot analysis; type: cell-based
How it was run: as §4

Mus musculus [21] = organism: Mus musculus; experiment: Inhibition of mTORC1 in mouse 3T3L1 cells assessed as reduction in 4EBP1 at Ser65 residue phosphorylation at 0.1 to 5 uM after 2 hrs by Western blot analysis; type: cell-based
How it was run: as §2

inhibition [1]: 50%
inhibition [2]: Active
Activity [3]: Active
inhibition [5]: Active
inhibition [7]: 50%
inhibition [8]: Active
inhibition [9]: Active
inhibition [11]: 100%
inhibition [12]: Active
inhibition [14]: Active
inhibition [16]: 100%
inhibition [19]: 100%
Structure (SMILES): Cc1c(C(=O)NCCCN2CCCC2)sc2ncnc(Nc3ccc(F)cc3OC(C)C)c12
inhibition (Mus musculus [4]): inactive
Activity (Mus musculus [6]): Active
Activity (3T3-L1): Non-Toxic
Activity (MDA-MB-231 [10]): Non-Toxic
inhibition of eIF4E phosphorylation (active/not active) (Mus musculus [13]): Active
inhibition (Mus musculus [15]): inactive
inhibition (MDA-MB-231 [17]): Active
Activity (MDA-MB-231 [18]): Non-Toxic
MNK inhibition (active/not active) (Mus musculus [20]): Active
inhibition (Mus musculus [21]): inactive
